Calls of active or inactive are those of the source. No cut-off for these calls is given here.
Tests used:
[1] = Toxicity against interferon gamma-stimulated human THP-1 monocyte cells co-cultured with human HT-29 cells assessed as reduction in cell viability at 100 uM incubated for 48 hrs by flow cytometry analysis; assay type: cell-based; settings: thp-1, 48 h
Method in brief: (§1)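 HT-29 cells at 10^5/well seeded and grown 24 h. Medium then replaced with medium containing IFN-γ (10 ng/ml), 5 × 10^5 THP-1 cells/well and compound at 100 µM; DMSO used as control. After 48 h, THP-1 cells collected from supernatant and cancer cells by trypsinisation. Both fixed in 4% paraformaldehyde and counted by flow cytometry relative to control.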

HT-29 [2] = assay: Antiproliferative activity against human HT-29 cells assessed as reduction in IL-6 secretion at 100 uM incubated for 48 hrs by ELISA assay; assay type: functional, cell-based
Method in brief: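 HT-29 monocultures at 10^5 cells/well treated 48 h with compound at 100 µM in 500 µL growth medium. Media collected and secreted IL-6 measured with a human IL-6 ELISA kit.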

HT-29 [3] = assay: Immunomodulatory activity in human HT-29 cells co-cultured with interferon gamma-stimulated THP-1 cells assessed as cell viability at 100 uM incubated for 48 hrs by flow cytometry analysis relative to control; assay type: functional; settings: read-out: Activity; method in brief: as §1
HT-29 [4] = assay: Immunomodulatory activity in human HT-29 cells co-cultured with interferon gamma-stimulated THP-1 cells assessed as inhibition of cell growth at 100 uM incubated for 48 hrs by flow cytometry analysis relative to control; assay type: functional; method in brief: as §1
HT-29 [5] = assay: Immunomodulatory activity in human HT-29 cells co-cultured with interferon gamma-stimulated THP-1 cells assessed as relative CD-47 protein expression in membrane at 100 uM incubated for 48 hrs by flow cytometry analysis relative to control; assay type: functional
HT-29 [6] = assay: Immunomodulatory activity in human HT-29 cells co-cultured with interferon gamma-stimulated THP-1 cells assessed as relative PD-L1 protein expression in membrane at 100 uM incubated for 48 hrs by flow cytometry analysis relative to control; assay type: functional
HT-29 [7] = assay: Immunomodulatory activity in human HT-29 cells co-cultured with interferon gamma-stimulated THP-1 cells assessed as IL-6 level at 100 uM incubated for 48 hrs by ELISA analysis (reference value: 192 +/- 16 pg/ml); assay type: functional
Method in brief: (§2)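 HT-29 cells co-cultured with IFN-γ (10 ng/ml)-stimulated THP-1 cells and treated 48 h with compound at 100 µM. Culture media collected and IL-6 measured by human IL-6 ELISA, in pg/mL and as % of control. Mean of three experiments.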

HT-29 [8] = assay: Immunomodulatory activity in human HT-29 cells co-cultured with interferon gamma-stimulated THP-1 cells assessed as relative IL-6 level at 100 uM incubated for 48 hrs by ELISA analysis relative to control; assay type: functional; method in brief: as §2
HT-29 [9] = assay: Immunomodulatory activity in human HT-29 cells co-cultured with interferon gamma-stimulated THP-1 cells assessed as inhibition of IL-6 secretion at 100 uM incubated for 48 hrs by ELISA analysis relative to control; assay type: functional; method in brief: as §2
HT-29 [10] = assay: Antiproliferative activity against human HT-29 cells assessed as relative PD-L1 protein expression in membrane at 100 uM incubated for 48 hrs by flow cytometry analysis relative to control; assay type: functional
HT-29 [11] = assay: Antiproliferative activity against human HT-29 cells assessed as relative PD-L1 protein expression in whole cell at 100 uM incubated for 48 hrs by flow cytometry analysis relative to control; assay type: functional
HT-29 [12] = assay: Antiproliferative activity against human HT-29 cells assessed as relative c-Myc protein expression at 100 uM incubated for 48 hrs by flow cytometry analysis relative to control; assay type: functional
HT-29 [13] = assay: Antiproliferative activity against human HT-29 cells assessed as relative VEGFR-2 protein expression in membrane at 100 uM incubated for 48 hrs by flow cytometry analysis relative to control; assay type: functional
HT-29 [14] = assay: Antiproliferative activity against human HT-29 cells assessed as relative VEGFR-2 protein expression in whole cell at 100 uM incubated for 48 hrs by flow cytometry analysis relative to control; assay type: functional
HMEC-1 [15] = assay: Antiangiogenic activity in HMEC-1 cells assessed as inhibition of endothelial microtubes formation at 100 uM incubated for 24 hrs by matrigel based imaging analysis; assay type: functional, cell-based; settings: Homo sapiens
Method in brief: (§3)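 HMEC-1 cells at 2 × 10^4 cells/well seeded on Matrigel (10 mg/mL, gelled 30 min at 37 °C) in EGM-2MV medium with SingleQuots, allowed to attach 30 min at 37 °C. Compounds then added in medium; after 24 h at 37 °C, microtube formation/destruction evaluated from pictures.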

HMEC-1 [16] = assay: Antiangiogenic activity in HMEC-1 cells assessed as inhibition of endothelial microtubes formation at <75 uM incubated for 24 hrs by matrigel based imaging analysis; assay type: functional, cell-based; settings: Homo sapiens; method in brief: as §3
HEK293 [17] = assay: Anti-vasculogenic activity against HEK293 cells assessed as disruption of tube-like structures at 100 uM incubated for 24 hrs by Matrigel based imaging analysis; assay type: functional, cell-based; settings: Homo sapiens
Method in brief: (§4)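 HEK-293 cells seeded at 5 × 10^4 cells/well on Matrigel (pre-incubated with medium 24 h at 37 °C), grown 24 h at 37 °C until tube-like structures form; compounds then added in medium and incubated a further 24 h at 37 °C. Disruption of preformed tube-like structures assessed by imaging.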

HEK293 [18] = assay: Anti-vasculogenic activity against HEK293 cells assessed as disruption of tube-like structures at <75 uM incubated for 24 hrs by Matrigel based imaging analysis; assay type: functional, cell-based; settings: Homo sapiens; method in brief: as §4
HT-29 [19] = assay: Immunomodulatory activity in human HT-29 cells co-cultured with interferon gamma-stimulated THP-1 cells assessed as inhibition of CD-47 protein expression at 100 uM incubated for 48 hrs by flow cytometry analysis relative to control; assay type: functional
HT-29 [20] = assay: Immunomodulatory activity in human HT-29 cells co-cultured with interferon gamma-stimulated THP-1 cells assessed as inhibition of PD-L1 protein expression in cell surface at 100 uM incubated for 48 hrs by flow cytometry analysis relative to control; assay type: functional
HT-29 [21] = assay: Antiproliferative activity against human HT-29 cells assessed as reduction in cell viability incubated for 48 hrs by MTT assay; assay type: functional, cell-based; settings: HT-29, 48 h
Method in brief: (§5)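 MTT dye-reduction assay. Cells at 5 × 10^3/well in DMEM with 10% FBS, treated with serial dilutions of compound (DMSO stocks) for 2 days at 37 °C, 5% CO2. MTT added for a further 3 h, formazan dissolved in DMSO, absorbance read at 550 nm. Viability expressed as % of untreated cells; IC50 determined graphically from three independent experiments.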

A549 = assay: Antiproliferative activity against human A549 cells assessed as reduction in cell viability incubated for 48 hrs by MTT assay; assay type: functional, cell-based; settings: A549, 48 h; method in brief: as §5
MCF7 = assay: Antiproliferative activity against human MCF7 cells assessed as reduction in cell viability incubated for 48 hrs by MTT assay; assay type: functional, cell-based; settings: MCF7, 48 h; method in brief: as §5
[22] = Cytotoxicity against HEK293 cells assessed as reduction in cell viability incubated for 48 hrs by MTT assay; assay type: toxicity, cell-based; settings: human; method in brief: as §5
HT-29 [23] = assay: Immunomodulatory activity in human HT-29 cells co-cultured with interferon gamma-stimulated THP-1 cells assessed as reduction in IL-6 level at 100 uM incubated for 48 hrs by ELISA analysis relative to control; assay type: functional; design: scale not given: the % may be the effect or the level left; method in brief: as §2

| SMILES | Activity [1] | Activity (HT-29 [2]) | viability at 100 µM (HT-29 [3]) [%] | inhibition at 100 µM (HT-29 [4]) [%] | Activity (HT-29 [5]) [%] | Activity (HT-29 [6]) [%] | Activity (HT-29 [7]) [pg/mL] | Activity (HT-29 [8]) [%] | inhibition at 100 µM (HT-29 [9]) [%] | Activity (HT-29 [10]) [%] | Activity (HT-29 [11]) [%] | Activity (HT-29 [12]) [%] | Activity (HT-29 [13]) [%] | Activity (HT-29 [14]) [%] | Activity (HMEC-1 [15]) | Activity (HMEC-1 [16]) | Activity (HEK293 [17]) | Activity (HEK293 [18]) | inhibition at 100 µM (HT-29 [19]) [%] | inhibition at 100 µM (HT-29 [20]) [%] | further results |
| --- | --- | --- | --- | --- | --- | --- | --- | --- | --- | --- | --- | --- | --- | --- | --- | --- | --- | --- | --- | --- | --- |
| Nc1cccc(-c2cn(Cc3cccc(Cl)c3)nn2)c1 | Non-Toxic | inactive | 8 | > 90 | 96 | 122 | 38 | 20 | > 80 | – | – | – | – | – | – | – | – | – | – | – | – |
| Nc1cccc(-c2nnn(Cc3ccccc3Br)n2)c1 | Non-Toxic | – | 23 | > 70 | – | 65 | – | – | – | 64 | >100 | 90 | >100 | 92 | Active | inactive | Active | inactive | > 30 | 70 | – |
| Nc1cccc(-c2nnn(Cc3ccc(Br)cc3)n2)c1 | Non-Toxic | inactive | 6 | > 90 | 60 | 70 | 5 | 3 | – | 92 | >100 | 76 | >100 | >100 | Active | inactive | Active | inactive | > 30 | 70 | IC50 (HT-29 [21]): > 100 µM; IC50 (A549): > 100 µM; IC50 (MCF7): 44 µM; IC50 at 48 h [22]: > 100 µM; Activity (HT-29 [23]): >95% |
| Nc1cccc(-c2nnn(Cc3cccc(Br)c3)n2)c1 | Non-Toxic | – | 19 | > 70 | – | 64 | – | – | – | 66 | >100 | 83 | >100 | >100 | Active | inactive | Active | inactive | > 30 | 70 | – |
| Nc1cccc(-c2cn(Cc3ccccc3Cl)nn2)c1 | Non-Toxic | inactive | 51 | – | 91 | 116 | 12 | 6 | > 80 | – | – | – | – | – | – | – | – | – | – | – | – |

— ChEMBL document CHEMBL5390247, “Aryl azoles based scaffolds for disrupting tumor microenvironment” (Bioorg Med Chem, 2023)
